# Experimental data collected from several papers.
# Each line is one published result; the experiments were not run side by side.
# Target: Testis-specific serine/threonine-protein kinase 2 (TSSK2, Homo sapiens, UniProt Q96PF2)
# Sequence (Q96PF2 1-358, as in one of the studies): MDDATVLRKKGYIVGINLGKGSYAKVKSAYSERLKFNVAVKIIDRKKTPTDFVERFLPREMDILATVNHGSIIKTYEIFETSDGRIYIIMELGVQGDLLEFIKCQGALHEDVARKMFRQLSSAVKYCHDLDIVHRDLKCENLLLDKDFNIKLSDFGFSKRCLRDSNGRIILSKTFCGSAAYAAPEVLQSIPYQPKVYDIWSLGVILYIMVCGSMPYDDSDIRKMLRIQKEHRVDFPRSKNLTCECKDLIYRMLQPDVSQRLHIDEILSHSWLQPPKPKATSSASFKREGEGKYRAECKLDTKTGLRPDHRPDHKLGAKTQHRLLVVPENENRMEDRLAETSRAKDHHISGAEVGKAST
SMILES,effect on,mode,technique,tested at,endpoint,value
CCN(CC)c1ccc(C2=NNC(=O)CC2C)cc1[N+](=O)[O-] (stereo not shown),enzyme activity,inhibitor,,10 µM,remaining activity,96%
COc1cc2ncnc(Nc3ccc(Oc4ccccc4)c(C)c3C)c2cc1OC,enzyme activity,inhibitor,,1 µM,inhibition,3%
CN1CC(Oc2cnc(C#N)cc2-c2ccn3nc(NC(=O)C4CC4)cc3c2)C1,enzyme activity,inhibitor,,1 µM,inhibition,0%
Cc1ccc(NC(=O)c2ccc(C)c(C(F)(F)F)c2)cc1C#Cc1nn(C2CCC(O)CC2)c2ncnc(N)c12 (stereo not shown),cell-free assay,,,10 µM,remaining signal,96%
CCN(CC)CCNC(=O)c1c(C)[nH]c(/C=C2\C(=O)Nc3ccc(F)cc32)c1C,enzyme activity,inhibitor,,0.3 µM,inhibition,0%
CCCS(=O)(=O)Nc1ccc(F)c(C(=O)c2c[nH]c3ncc(-c4ccc(Cl)cc4)cc23)c1F,enzyme activity,inhibitor,,1 µM,inhibition,< 10%
CC(C)(C)c1nc(-c2cccc(NS(=O)(=O)c3c(F)cccc3F)c2F)c(-c2ccnc(N)n2)s1,enzyme activity,inhibitor,radiometric,1 µM,remaining activity,86%
O=C1Nc2ccc(Cl)cc2C1=Cc1cc(Cl)c(O)c(Cl)c1,cell-free assay,,,0.5 µM,remaining signal,94.4%
O=C(Nc1cnn(-c2csc(C(=O)NC3COC3)c2)c1)Nc1ccccc1Cl,enzyme activity,inhibitor,,5 µM,remaining activity,91.5%
CNC(=O)c1cc(Oc2ccc(NC(=O)Nc3ccc(Cl)c(C(F)(F)F)c3)cc2)ccn1,enzyme activity,inhibitor,,10 µM,inhibition,-1%
O=C1NC(=O)c2cc(Nc3ccc(F)cc3)c(Nc3ccc(F)cc3)cc21,cell-free assay,,,0.5 µM,remaining signal,97.2%
Cc1ccc(Nc2nccc(N(C)c3ccc4c(C)n(C)nc4c3)n2)cc1S(N)(=O)=O,enzyme activity,inhibitor,,0.3 µM,inhibition,0%
Cc1cnc(NC2CCOCC2)nc1-n1cnc(C(=O)NC(CN)c2cc(F)cc(Cl)c2)c1 (stereo not shown),enzyme activity,inhibitor,radiometric,1 µM,remaining activity,108%
